Measurements from ChEMBL document CHEMBL1122578, “A colon-specific drug-delivery system based on drug glycosides and the glycosidases of colonic bacteria” (J Med Chem, 1984).

Key:
Type in all cases: functional, organism-based
Rattus norvegicus [1] = experiment: Recovery of steroid from cecum at 3h after administration of 7.5 mg of the compound; conditions: Caecum
Outline: (§1)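 Male Sprague-Dawley rats (ca. 250 g), fasted 16 h, water withdrawn ≥30 min before dosing; glucoside 7.5 mg by gastric intubation in 0.5 mL water/95% EtOH (3:1). Killed by CO2 then thoracotomy at 3–6 h; small intestine and cecum removed. Contents (MeOH) and tissues (0.01 M KH2PO4) homogenized with internal-standard steroid, centrifuged, filtered, quantified by C-18 HPLC-UV (MeOH/0.01 M KH2PO4 56.5:43.5); mean of four animals.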

Rattus norvegicus [2] = experiment: Recovery of steroid from cecum at 5 hr after administration of 7.5 mg of the compound; conditions: Caecum; outline: as §1
Rattus norvegicus [3] = experiment: Recovery of steroid from small intestine at 4 hr after administration of 7.5 mg of the compound; outline: as §1
Rattus norvegicus [4] = experiment: Recovery of steroid from small intestine at 3h after administration of 7.5 mg of the compound; outline: as §1
Rattus norvegicus [5] = experiment: Recovery of steroid from cecum at 4 hr after administration of 7.5 mg of the compound; conditions: Caecum; outline: as §1
Rattus norvegicus [6] = experiment: Recovery of steroid from small intestine at 6 hr after administration of 7.5 mg of the compound; outline: as §1
Rattus norvegicus [7] = experiment: Recovery of steroid from small intestine at 5 hr after administration of 7.5 mg of the compound; outline: as §1
Rattus norvegicus [8] = experiment: Recovery of steroid from cecum at 6 hr after administration of 7.5 mg of the compound; conditions: Caecum; outline: as §1
Rattus norvegicus [9] = experiment: Recovery of glucoside from small intestine at 6 hr after administration of 7.5 mg of the compound; outline: as §1
Rattus norvegicus [10] = experiment: Recovery of glucoside from small intestine at 4 hr after administration of 7.5 mg of the compound; outline: as §1
Rattus norvegicus [11] = experiment: Recovery of glucoside from small intestine at 5 hr after administration of 7.5 mg of the compound; outline: as §1
Rattus norvegicus [12] = experiment: Recovery of glucoside from cecum at 5 hr after administration of 7.5 mg of the compound; conditions: Caecum; outline: as §1
Rattus norvegicus [13] = experiment: Recovery of glucoside from cecum at 3h after administration of 7.5 mg.; conditions: Caecum; outline: as §1
Rattus norvegicus [14] = experiment: Recovery of glucoside from cecum at 4 hr after administration of 7.5 mg of the compound; conditions: Caecum; outline: as §1
Rattus norvegicus [15] = experiment: Recovery of glucoside from small intestine at 3h after administration of 7.5 mg of the compound; outline: as §1
Rattus norvegicus [16] = experiment: Recovery of glucoside from cecum at 6 hr after administration of 7.5 mg of the compound; conditions: Caecum; outline: as §1
Rattus norvegicus [17] = experiment: Recovery of glucoside from cecum at 3h after administration of 7.5 mg of the compound; conditions: Caecum; outline: as §1

SMILES	Recovery (Rattus norvegicus [1]) [mg]	Recovery (Rattus norvegicus [2]) [mg]	Recovery (Rattus norvegicus [3]) [mg]	Recovery (Rattus norvegicus [4]) [mg]	Recovery (Rattus norvegicus [5]) [mg]	Recovery (Rattus norvegicus [6]) [mg]	Recovery (Rattus norvegicus [7]) [mg]	Recovery (Rattus norvegicus [8]) [mg]	Recovery (Rattus norvegicus [9]) [mg]	Recovery (Rattus norvegicus [10]) [mg]	Recovery (Rattus norvegicus [11]) [mg]	Recovery (Rattus norvegicus [12]) [mg]	Recovery (Rattus norvegicus [13]) [mg]	Recovery (Rattus norvegicus [14]) [mg]	Recovery (Rattus norvegicus [15]) [mg]	Recovery (Rattus norvegicus [16]) [mg]	Recovery (Rattus norvegicus [17]) [mg]
C[C@@H]1C[C@H]2[C@@H]3CCC4=CC(=O)C=C[C@]4(C)[C@@]3(F)[C@@H](O)C[C@]2(C)[C@@]1(O)C(=O)CO	0.09	2.24	0.11	0.13	0.05	0.18	0.12	1.66									
C[C@@H]1CC2C3CCC4=CC(=O)C=CC4(C)[C@@]3(F)C(O)CC2(C)[C@@]1(O)C(=O)CO[C@@H]1O[C@H](CO)[C@@H](O)[C@H](O)[C@H]1O (some centres not stated)									0.94	5	0.24	0.23	0.21	0.02	5.61	0.04	
C[C@]12C=CC(=O)C=C1CC[C@@H]1[C@@H]2[C@@H](O)C[C@@]2(C)[C@H]1CC[C@]2(O)C(=O)CO	0	0.57	0.18	0.3	0	0.03	0.09	0.29									
C[C@]12C=CC(=O)C=C1CC[C@@H]1[C@@H]2C(O)C[C@@]2(C)[C@H]1CC[C@]2(O)C(=O)CO[C@@H]1O[C@H](CO)[C@@H](O)[C@H](O)[C@H]1O (some centres not stated)									0.18	1.73	0.19	0		0	1.57	0.06	0
